pIC50: −log10 of the molar value. Calls of active or inactive are those of the source. No cut-off for these calls is given here.
How the values were obtained:
Streptococcus entericus = assay: Antibacterial activity against Streptococcus entericus assessed as zone of inhibition at 5 uL and 32 degC after 36 hrs by disk diffusion method; type: functional
In short: (§1)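 Disc diffusion on AC agar, each strain spread evenly over the medium; test compounds given as 1% (w/v) DMSO solutions. Plates covered and incubated 36 h at 32 °C, then the diameter of the zone of inhibited growth measured in mm. Tetracycline served as antibacterial reference.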

Yarrowia lipolytica = assay: Antifungal activity against Yarrowia lipolytica assessed as zone of inhibition at 5 uL and 28 degC after 36 hrs by disk diffusion method; type: functional
In short: (§2)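 Agar disc diffusion with the test compound applied as a 1% (w/v) DMSO solution. Yeasts were grown on AC agar and Aspergillus niger on potato dextrose broth agar, each strain spread evenly. Plates were covered and kept 36 h at 28 °C, and the inhibition zone diameter was read in mm. Clotrimazole served as reference.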

Aspergillus niger = assay: Antifungal activity against Aspergillus niger assessed as zone of inhibition at 5 uL and 28 degC after 36 hrs by disk diffusion method; type: functional; in short: as §2
Staphylococcus equorum = assay: Antibacterial activity against Staphylococcus equorum assessed as zone of inhibition at 5 uL and 32 degC after 36 hrs at by disk diffusion method; type: functional; in short: as §1
Nakaseomyces glabratus = assay: Antifungal activity against Candida glabrata assessed as zone of inhibition at 5 uL and 28 degC after 36 hrs by disk diffusion method; type: functional; in short: as §2
[1] = (§3) Antibacterial activity against Pseudomonas antimicrobica assessed as zone of inhibition at 5 uL and 32 degC after 36 hrs by disk diffusion method; type: functional, Burkholderia gladioli; in short: as §1
Escherichia coli = assay: Antibacterial activity against Escherichia coli assessed as zone of inhibition at 5 uL and 32 degC after 36 hrs by disk diffusion method; type: functional; in short: as §1
[2] = Antifungal activity against Hyphopichia burtonii assessed as zone of inhibition at 5 uL and 28 degC after 36 hrs by disk diffusion method; type: functional; in short: as §2
HL-60 = assay: Cytotoxicity against human HL60 cells after 24 hrs by MTT assay; type: functional, cell-based; conditions: HL-60, 24 h
In short: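 HL-60 cells kept in RPMI 1640 with 10% FBS, no antibiotics, 37 °C, humidified 5% CO2. Cells (9 × 10^5 cells/mL) exposed to compound in 96-well plates for 24 h at 37 °C. MTT in PBS (5 mg/mL) added for 2 h, then DMSO, shaken 1 h and read photometrically. IC50 determined; cisplatin reference.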

Burkholderia gladioli = assay: as §3; type: functional; in short: as §1

Compound	diameter of the inhibition zone (DIZ) (Streptococcus entericus)	diameter of the inhibition zone (DIZ) (Yarrowia lipolytica)	diameter of the inhibition zone (DIZ) (Aspergillus niger)	diameter of the inhibition zone (DIZ) (Staphylococcus equorum)	diameter of the inhibition zone (DIZ) (Nakaseomyces glabratus)	diameter of the inhibition zone (DIZ) [1] [mm]	diameter of the inhibition zone (DIZ) (Escherichia coli)	inhibition zone (IZ) [2] [mm]	pIC50 (HL-60)	diameter of the inhibition zone (DIZ) (Burkholderia gladioli)	diameter of the inhibition zone (DIZ) [2]
CCN1C(=O)[C@H]2[C@H](CC=C3[C@H]2CC[C@]2(C)[C@@H]([C@H](C)CCCC(C)C)CC[C@@H]32)C1=O	11 mm	inactive	inactive	8 mm	8 mm	7	7 mm	7	4.89	–	–
CCCN1C(=O)[C@H]2[C@H](CC=C3[C@H]2CC[C@]2(C)[C@@H]([C@H](C)CCCC(C)C)CC[C@@H]32)C1=O	7 mm	10 mm	inactive	inactive	6 mm	7	7 mm	14	5.15	–	–
C=CC1=CCC[C@]2(C)[C@@H]([C@H](C)CCCC(C)C)CC[C@@H]12	9 mm	inactive	inactive	10 mm	inactive	–	inactive	–	< 4.00	inactive	inactive
CC(C)CCC[C@@H](C)[C@H]1CC[C@H]2C3=CCn4c(=O)c5ccccc5c(=O)n4[C@@H]3CC[C@]12C	inactive	inactive	inactive	inactive	10 mm	7	inactive	7	4.77	–	–
CC(C)CCC[C@@H](C)[C@H]1CC[C@H]2C3=CC[C@@H]4C(=O)N(C)C(=O)[C@@H]4[C@@H]3CC[C@]12C	10 mm	inactive	inactive	inactive	10 mm	7	10 mm	14	4.82	–	–
CC(C)CCC[C@@H](C)[C@H]1CC[C@H]2C3=CC[C@@H]4C(=O)OC(=O)[C@@H]4[C@@H]3CC[C@]12C	12 mm	inactive	inactive	inactive	8 mm	10	7 mm	10	4.52	–	–
CC(C)CCC[C@@H](C)[C@H]1CC[C@H]2C(/C=C/CN3C(=O)C=CC3=O)=CCC[C@]12C	15 mm	inactive	inactive	11 mm	7 mm	10	9 mm	8	4.49	–	–
CN(C)[C@@H]1C(O)=C(C(N)=O)C(=O)[C@@]2(O)C(O)=C3C(=O)c4c(O)cccc4[C@@](C)(O)[C@H]3C[C@@H]12 [TETRACYCLINE]	22 mm	–	–	30 mm	–	25	30 mm	–	–	–	–
CC(C)CCC[C@@H](C)[C@H]1CC[C@H]2C(/C=C/CO)=CCC[C@]12C	14 mm	inactive	inactive	12 mm	18 mm	18	10 mm	22	4.49	–	–
CC(C)CCC[C@@H](C)[C@H]1CC[C@H]2C(CCCCO)CCC[C@]12C (mixture of isomers)	–	–	–	–	–	–	–	–	4.89	–	–
CC(C)CCC[C@@H](C)[C@H]1CC[C@H]2C3=CC[C@@H]4C(=O)NC(=O)[C@@H]4[C@@H]3CC[C@]12C	15 mm	inactive	inactive	14 mm	15 mm	11	24 mm	–	4.80	–	inactive
CC(C)CCC[C@@H](C)[C@H]1CC[C@H]2C(C#CCCN3C(=O)C=CC3=O)=CCC[C@]12C	15 mm	inactive	inactive	11 mm	10 mm	13	15 mm	12	4.34	–	–
CC(C)=CCCC1=CCn2c(=O)ccc(=O)n2C1	inactive	inactive	inactive	inactive	inactive	–	inactive	–	4.39	inactive	inactive
CC(C)CCC[C@@H](C)[C@H]1CC[C@H]2C(CCCCN3C(=O)C=CC3=O)CCC[C@]12C (mixture of isomers)	12 mm	inactive	inactive	11 mm	8 mm	9	10 mm	9	4.85	–	–
CC(C)CCC[C@@H](C)[C@H]1CC[C@H]2C(C#CCCO)=CCC[C@]12C	14 mm	inactive	inactive	6 mm	10 mm	11	10 mm	11	4.42	–	–
Clc1ccccc1C(c1ccccc1)(c1ccccc1)n1ccnc1 [CLOTRIMAZOLE]	–	18 mm	13 mm	–	18 mm	–	–	20	–	–	–
CC(C)CCC[C@@H](C)[C@H]1CC[C@H]2C3=CCn4c(=O)n(C)c(=O)n4[C@@H]3CC[C@]12C	inactive	inactive	inactive	10 mm	inactive	–	inactive	–	4.89	inactive	inactive

Source: ChEMBL document CHEMBL1806372, “Cytotoxic ring A-modified steroid analogues derived from Grundmann's ketone” (Eur J Med Chem, 2011)
